Here are results for 26 molecules from ChEMBL document CHEMBL1134307, “trans-4-[4-(Methoxyphenyl)cyclohexyl]-1-arylpiperazines: a new class of potent and selective 5-HT(1A) receptor ligands as conformationally constrained analogues of 4-[3-(5-methoxy-1,2,3,4-tetrahydronaphthalen-1-yl)propyl]-1-arylpiperazines” (J Med Chem, 2001).

One assay deals with D(2) dopamine receptor (Rattus norvegicus, UniProt P61169). Description: Binding affinity towards dopamine receptor D2 in rat striatal membranes. In kind it is cell membranes, Striatum, Membrane.
Sequence of D(2) dopamine receptor (P61169 whole entry): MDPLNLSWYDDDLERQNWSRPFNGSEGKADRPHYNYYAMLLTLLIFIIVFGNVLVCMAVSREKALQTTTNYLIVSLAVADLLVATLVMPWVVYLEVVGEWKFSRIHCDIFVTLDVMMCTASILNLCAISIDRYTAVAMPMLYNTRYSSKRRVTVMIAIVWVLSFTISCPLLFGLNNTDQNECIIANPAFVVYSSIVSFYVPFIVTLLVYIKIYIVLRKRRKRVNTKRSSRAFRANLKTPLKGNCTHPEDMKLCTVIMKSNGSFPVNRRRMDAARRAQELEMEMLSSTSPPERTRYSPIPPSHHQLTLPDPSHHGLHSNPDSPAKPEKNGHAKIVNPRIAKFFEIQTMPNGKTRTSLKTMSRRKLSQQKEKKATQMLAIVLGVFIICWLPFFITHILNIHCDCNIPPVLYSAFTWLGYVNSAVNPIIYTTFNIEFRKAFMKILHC
The target in assay [1] is T1, Adrenergic receptor alpha-1 (Rattus norvegicus, UniProt P15823+P23944+P43140).
T1 sequence (P15823 whole entry): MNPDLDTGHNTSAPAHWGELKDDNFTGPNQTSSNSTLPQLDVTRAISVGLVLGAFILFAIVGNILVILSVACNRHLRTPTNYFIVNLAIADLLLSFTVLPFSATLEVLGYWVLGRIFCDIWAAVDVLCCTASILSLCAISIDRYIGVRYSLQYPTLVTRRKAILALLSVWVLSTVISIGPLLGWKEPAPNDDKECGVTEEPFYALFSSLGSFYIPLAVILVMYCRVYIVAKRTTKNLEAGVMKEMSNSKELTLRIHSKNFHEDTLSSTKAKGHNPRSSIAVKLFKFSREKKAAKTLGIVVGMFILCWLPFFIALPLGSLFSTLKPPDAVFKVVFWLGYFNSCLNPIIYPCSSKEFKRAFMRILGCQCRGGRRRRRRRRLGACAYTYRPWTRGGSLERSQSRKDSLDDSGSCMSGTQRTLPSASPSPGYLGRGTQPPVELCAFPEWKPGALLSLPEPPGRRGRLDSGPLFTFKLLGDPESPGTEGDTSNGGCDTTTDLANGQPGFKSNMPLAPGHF
T1 sequence (P23944 whole entry): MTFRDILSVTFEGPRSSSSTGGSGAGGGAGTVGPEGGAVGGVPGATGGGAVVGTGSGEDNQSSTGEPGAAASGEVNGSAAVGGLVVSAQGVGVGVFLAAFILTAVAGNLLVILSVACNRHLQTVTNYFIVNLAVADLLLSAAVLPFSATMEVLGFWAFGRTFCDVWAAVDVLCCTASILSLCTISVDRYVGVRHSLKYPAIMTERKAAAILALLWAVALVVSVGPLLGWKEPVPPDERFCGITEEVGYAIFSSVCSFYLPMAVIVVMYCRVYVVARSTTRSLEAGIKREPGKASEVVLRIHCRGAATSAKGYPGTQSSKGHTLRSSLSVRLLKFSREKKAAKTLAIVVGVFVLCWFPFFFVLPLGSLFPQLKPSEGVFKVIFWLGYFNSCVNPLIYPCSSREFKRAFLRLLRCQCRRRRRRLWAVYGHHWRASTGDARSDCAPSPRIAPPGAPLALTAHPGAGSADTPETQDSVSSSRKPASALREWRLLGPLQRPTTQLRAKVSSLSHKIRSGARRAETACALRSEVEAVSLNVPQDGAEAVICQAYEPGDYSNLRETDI
T1 sequence (P43140 whole entry): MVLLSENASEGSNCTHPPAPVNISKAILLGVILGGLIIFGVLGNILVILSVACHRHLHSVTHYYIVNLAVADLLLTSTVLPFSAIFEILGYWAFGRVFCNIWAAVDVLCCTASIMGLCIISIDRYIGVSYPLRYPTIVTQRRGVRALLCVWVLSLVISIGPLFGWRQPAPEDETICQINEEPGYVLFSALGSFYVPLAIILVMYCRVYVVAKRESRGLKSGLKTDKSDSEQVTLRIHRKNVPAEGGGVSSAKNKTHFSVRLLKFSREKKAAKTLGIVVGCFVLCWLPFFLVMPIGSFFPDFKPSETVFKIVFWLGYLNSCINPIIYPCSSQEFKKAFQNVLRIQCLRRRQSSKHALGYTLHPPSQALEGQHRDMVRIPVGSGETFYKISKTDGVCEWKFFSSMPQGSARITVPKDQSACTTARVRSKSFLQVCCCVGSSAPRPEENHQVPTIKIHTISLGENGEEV
Description: Binding affinity towards alpha-1 adrenergic receptor in rat cortical membranes. The class given is cell membranes.

Assay [2] concerns the target T2, 5-hydroxytryptamine receptor 1A (Rattus norvegicus, UniProt P19327).
T2 sequence (P19327 whole entry): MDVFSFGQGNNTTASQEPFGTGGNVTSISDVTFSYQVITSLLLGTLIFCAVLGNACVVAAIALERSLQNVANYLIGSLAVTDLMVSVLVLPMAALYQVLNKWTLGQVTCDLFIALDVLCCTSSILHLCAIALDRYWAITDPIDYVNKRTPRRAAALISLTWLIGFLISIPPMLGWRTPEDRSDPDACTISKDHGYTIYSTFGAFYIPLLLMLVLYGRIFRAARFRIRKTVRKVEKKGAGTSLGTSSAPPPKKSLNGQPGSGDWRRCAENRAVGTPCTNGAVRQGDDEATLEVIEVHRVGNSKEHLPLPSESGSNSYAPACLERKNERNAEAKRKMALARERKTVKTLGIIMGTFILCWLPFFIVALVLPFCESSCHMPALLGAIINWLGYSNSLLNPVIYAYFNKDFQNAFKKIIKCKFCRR
The assay can be described thus: Binding was determined on 5-hydroxytryptamine 1A receptor in rat hippocampal membranes. The class given is cell membranes, Hippocampus. Summed up: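 Hippocampus from male Wistar Hannover rats, homogenized in 50 mM Tris pH 7.6, washed, and preincubated 10 min at 37 °C. Ki given as mean ± SEM.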

In assay [3] the target is T3, 5-hydroxytryptamine receptor 1A (Homo sapiens) (UniProt P08908).
T3 sequence (whole entry): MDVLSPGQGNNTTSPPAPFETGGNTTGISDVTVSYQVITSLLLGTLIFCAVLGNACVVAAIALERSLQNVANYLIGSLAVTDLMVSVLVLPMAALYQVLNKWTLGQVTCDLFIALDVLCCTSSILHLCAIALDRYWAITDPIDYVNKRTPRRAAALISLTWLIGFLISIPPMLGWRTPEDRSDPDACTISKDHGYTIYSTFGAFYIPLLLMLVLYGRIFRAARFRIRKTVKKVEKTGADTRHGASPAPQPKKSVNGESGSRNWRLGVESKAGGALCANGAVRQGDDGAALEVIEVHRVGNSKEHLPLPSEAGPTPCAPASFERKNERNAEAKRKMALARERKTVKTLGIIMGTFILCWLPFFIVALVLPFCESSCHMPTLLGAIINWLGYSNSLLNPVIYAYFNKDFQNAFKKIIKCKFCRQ
The assay can be described thus: Maximal stimulation was expressed as percentage of the maximal 5-HT response in the [35S]GTP-gamma-S, binding assay on 5-hydroxytryptamine 1A receptor. In kind it is functional. The gist of the method:
(§1)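 Membranes of HeLa cells expressing human 5-HT1A, in 20 mM HEPES, 3 mM MgCl2, 120 mM NaCl pH 7.4. Preincubated 20 min at 30 °C with 30 µM GDP and drug (0.1 nM–100 µM) or 5-HT as reference curve. [35S]GTPγS (200–250 pM) then added for 30 min at 30 °C. Nonspecific binding with 10 µM GTPγS. Curves fitted by ALLFIT to give Emax and pD2 (−log EC50).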

Assay [4] is described as follows: Selectivity expressed as a ratio of affinity against Alpha 1b-Adrenoceptor to that of 5-HT1A receptor.
The target of assay [5] is T3, 5-hydroxytryptamine receptor 1A (Homo sapiens). Description: Potency (pD2) for the stimulation of [35S]GTP-gamma-S, binding on 5-hydroxytryptamine 1A receptor. In kind it is functional. The gist of the method:
as §1
Background: GTPγS resists hydrolysis and so accumulates on activated G proteins.

Assay [6] is described as follows: Selectivity expressed as a ratio of affinity against Alpha 1A-Adrenoceptor to that of 5-HT1A receptor.
Assay [7] in a line: Selectivity expressed as a ratio of affinity against Alpha 1d-Adrenoceptor to that of 5-HT1A receptor.
The target in assay [8] is T4, 5-hydroxytryptamine receptor 1A (Rattus norvegicus) (UniProt P19327).
T4 sequence (whole entry): T2 sequence (P19327 whole entry)
The assay can be described thus: Agonistic activity (induction of forepaw treading in rats)on postsynaptic 5-hydroxytryptamine 1A receptor while iv administration. The class given is functional, organism-based. The gist of the method:
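Male Sprague Dawley rats (175–200 g), iv injection; vehicle DMF 20% v/v plus Tween 80 10% v/v in water, or water for the reference agonist. Rats placed singly 10–15 min beforehand, 4–8 per dose. A blind observer scored fore-paw treading in 30 s sessions every 3 min from 3 to 15 min.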

On to `COc1ccc2c(c1)CCC(CN1CCN(c3ccccn3)CC1)C2` (stereo unspecified), for which the Ki on D(2) dopamine receptor is over 850 nM; in assay [1], 585 nM; in [2] it was 676 nM.

With `COc1cccc(C2CCC(N3CCN(c4cccc5ccccc45)CC3)CC2)c1` (stereo in doubt), the Ki was 1310 nM on D(2) dopamine receptor, 5540 nM in assay [1] and 74 nM in assay [2].

In the case of `COc1ccc2c(c1)CC(CCN1CCN(c3ccccn3)CC1)CC2` (stereo unspecified), the figures for the inhibitory constant (Ki) (at D(2) dopamine receptor; in assay [1]; in assay [2]) were 1730 nM, 117 nM and 0.16 nM, respectively.

With `COc1cccc(C2CCC(NCCOc3ccccn3)CC2)c1` (cis isomer), the Ki on D(2) dopamine receptor was 783 nM; in assay [2] it was 373 nM.

As to `COc1cccc(C2=CCC(N3CCN(c4ccccc4OC)CC3)CC2)c1` (stereo unspecified), the Ki on D(2) dopamine receptor stood at 2930 nM; in assay [1], 408 nM; in assay [2], 7.1 nM.

`CCCN(CCC)C1CCc2cccc(O)c2C1` (stereo unspecified): in assay [3], the Emax stood at 100%.

In the case of `COc1ccccc1C1CCC(N2CCN(c3ccccn3)CC2)CC1` (stereo in doubt; cis), the inhibition constant Ki on D(2) dopamine receptor is 2120 nM; in assay [1] it was 712 nM; in [2], 480 nM.

In the case of `COc1cccc(CCCCNCCOc2ccccn2)c1`, the Ki at D(2) dopamine receptor is over 850 nM; in assay [1] it was 733 nM; in assay [2], 39 nM.

For the molecule `COc1cccc(C2CCC(N3CCN(c4ccccc4OC)CC3)CC2)c1` (stereo in doubt; trans), the Selectivity in assay [4] was determined as 206; in assay [6], 24; in [7], 21. Besides, the pD2 in assay [5] was found to be 9.91. In assay [3], this molecule displayed an Emax of 26.5%.

Take `COc1cccc2c1CCC/C2=C\CCNCCOc1ccccn1`: the Ki was over 850 nM on D(2) dopamine receptor, over 850 nM in assay [1] and 0.71 nM in [2].

For the molecule `COc1cccc(C2CCC(N3CCN(c4ccccc4)CC3)CC2)c1` (stereo in doubt; cis), the values for the Ki (at D(2) dopamine receptor; in assay [1]; in assay [2]) were 2380 nM, 2250 nM and 183 nM, respectively.

For `COc1ccc(C2CCC(N3CCN(c4ccccn4)CC3)CC2)cc1` (stereo in doubt), the inhibition constant (Ki) amounted to 787 nM at D(2) dopamine receptor, 786 nM in assay [1] and 94 nM in assay [2].

For the molecule `COc1cccc2c1CCC/C2=C\CCN1CCN(c2ccccn2)CC1`, the results for the Ki (on D(2) dopamine receptor; in [1]; in [2]) were 125 nM, 60 nM and 0.31 nM, respectively.

Take `COc1cccc(CCCCN2CCN(c3ccccn3)CC2)c1`: the Ki on D(2) dopamine receptor turned out to be 750 nM; in assay [1], 467 nM; in [2], 23 nM.

Take `COc1ccccc1C1CCC(N2CCN(c3ccccn3)CC2)CC1` (stereo in doubt; trans): the figures for the Ki (at D(2) dopamine receptor; in [1]; in assay [2]) were 243 nM, 303 nM and 0.2 nM, respectively.

Turning to `COc1cccc(C2CCC(N3CCN(c4ccccn4)CC3)CC2)c1` (trans isomer), the Selectivity in assay [4] was 265; in assay [6], 165; in assay [7], 590. The same molecule yielded an ED50 in assay [8] of 0.721 µg/kg. Besides, the pD2 in [5] amounted to 9.28. In addition, the Emax in assay [3] was 95.9%.

For `COc1cccc(C2=CCC(N3CCN(c4ccccn4)CC3)CC2)c1` (stereo unspecified), the Ki at D(2) dopamine receptor is 1220 nM; in [1], 512 nM; in assay [2], 536 nM.

For `COc1cccc(C2=CCC(N3CCN(c4ccccc4)CC3)CC2)c1` (stereo unspecified), the inhibitory constant (Ki) came to 2190 nM on D(2) dopamine receptor and 5160 nM in assay [1].

With `COc1cccc(C2CCC(N3CCN(c4ccccc4)CC3)CC2)c1` (stereo in doubt; trans), the Ki on D(2) dopamine receptor came out at 910 nM; in assay [1], 730 nM; in assay [2] it was 0.026 nM.

As to `COc1cccc(C2=CCC(N3CCN(c4cccc5ccccc45)CC3)CC2)c1` (stereo unspecified), the Ki at D(2) dopamine receptor came out at 327 nM; in assay [1] it was 986 nM; in assay [2], 15 nM.

In the case of `COc1ccc2c(c1)CCC(CNCCOc1ccccn1)C2` (stereo unspecified), the results for the Ki (on D(2) dopamine receptor; in [1]; in assay [2]) were over 850 nM, over 850 nM and 59 nM, respectively.

On to `COc1cccc(C2CCC(N3CCN(c4ccccn4)CC3)CC2)c1` (cis isomer), for which the values for the Ki (on D(2) dopamine receptor; in [1]; in assay [2]) were over 850 nM, 783 nM and 815 nM, respectively.

In the case of `COc1ccc(C2CCC(N3CCN(c4ccccn4)CC3)CC2)cc1` (trans isomer), the inhibition constant Ki on D(2) dopamine receptor was 792 nM; in assay [1], 847 nM; in assay [2], 0.046 nM.

Turning to `COc1cccc(C2CCC(N3CCN(c4cccc5ccccc45)CC3)CC2)c1` (trans isomer), the Ki at D(2) dopamine receptor is 70 nM; in assay [1] it was 470 nM; in [2], 0.22 nM.

Take `COc1cccc(C2CCC(NCCOc3ccccn3)CC2)c1` (stereo in doubt): the Selectivity was 88 in assay [4], 53 in assay [6] and 37 in assay [7]. This molecule also registered a pD2 in [5] of 7.46. The Emax in [3] came to 82%.

As for `COc1cccc(C2CCC(N3CCN(c4ccccc4OC)CC3)CC2)c1` (stereo in doubt; cis), the Ki at D(2) dopamine receptor is 668 nM; in assay [1], 1050 nM; in assay [2], 79.6 nM.

For orientation: Ki means the dissociation constant of the complex between target and ligand, obtained from inhibition or displacement. The Emax is the maximal effect, on the per cent scale that the assay sets. One may read the ED50 as the dose at which the effect has come halfway, by size or by number of responders. High values mean a need for a large dose, low ones an effect at a small dose.
